Source: ChEMBL document CHEMBL3271975, “Synthesis and biological activity of a series of 1-aryl-3-pyrazolidinones” (J Med Chem, 1976)
Calls of active or inactive are those of the source. The rule behind the calls is not given here.

Experiments:
Rattus norvegicus [1] = species: Rattus norvegicus; test: CNS activity in rat assessed as gross behaviour; type: ADME, organism-based; conditions: in vivo
Rattus norvegicus [2] = test: Antifertility activity in rat at 5 mg/day administered for 7 days; type: functional, organism-based
How it was run: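 Rat antifertility test: 5 mg/rat/day given for 7 days to two female rats.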

For `CCOC(=O)CCCCCOC1=NN(c2cccc(OC)c2)CC1`, which Activity (Rattus norvegicus [1]) is on record?
Its Activity is “Non-toxic”.

What about the Activity (Rattus norvegicus [2]) of the same compound?
The Activity was “inactive”.

With `CCCCOc1cccc(N2CCC(=O)N2)c1` as the compound, how does the Activity (Rattus norvegicus [1]) read?
The Activity was “Non-toxic”.

What about the Activity (Rattus norvegicus [2]) of the same compound?
The Activity was “inactive”.

Which results are given for `CCOC(=O)COC1=NN(c2cccc(C(F)(F)F)c2)CC1`?
Activity (Rattus norvegicus [1]): Non-toxic; Activity (Rattus norvegicus [2]): inactive

With `O=C1CCN(c2cccc(Cl)c2)N1` as the compound, how does the Activity (Rattus norvegicus [1]) read?
Its Activity is “Non-toxic”.

What about the Activity (Rattus norvegicus [2]) of the same compound?
Its Activity is “inactive”.

What does the source list for `COc1cccc(N2CCC(=O)N2CCCC(=O)c2ccc(F)cc2)c1`?
Activity (Rattus norvegicus [1]): Non-toxic; Activity (Rattus norvegicus [2]): inactive

Which Activity (Rattus norvegicus [1]) does the source give for `O=C1CCN(c2cccc(C(F)(F)F)c2)N1` here?
Its Activity is “Non-toxic”.

And the Activity (Rattus norvegicus [2])?
Its Activity is “inactive”.

Which Activity (Rattus norvegicus [1]) does the source give for `COc1cccc(N2CCC(=O)N2)c1` here?
Its Activity is “Non-toxic”.

And the Activity (Rattus norvegicus [2])?
Its Activity is “inactive”.

With `CCOC(=O)COC1=NN(c2cccc(Cl)c2)CC1` as the compound, how does the Activity (Rattus norvegicus [1]) read?
The Activity was “Non-toxic”.

And the Activity (Rattus norvegicus [2])?
The Activity was “inactive”.

Which results are given for `COc1cccc(N2CCC(=O)N2CCCC(O)c2ccc(F)cc2)c1` (stereo not drawn)?
Activity (Rattus norvegicus [1]): Non-toxic; Activity (Rattus norvegicus [2]): inactive
